Source: ChEMBL document CHEMBL1141963, “Ketene aminal-based lactam derivatives as a novel class of orally active FXa inhibitors” (Bioorg Med Chem Lett, 2005)

Assays:
[1] = molecular target: T1, Coagulation factor X (Homo sapiens, UniProt P00742); test: Inhibitory activity against human FXa
Target sequence in this assay (P00742 41-179 limits assumed): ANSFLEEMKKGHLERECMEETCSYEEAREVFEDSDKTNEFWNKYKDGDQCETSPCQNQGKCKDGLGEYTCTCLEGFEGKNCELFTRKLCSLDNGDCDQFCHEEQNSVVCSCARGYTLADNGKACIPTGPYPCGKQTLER
Target sequence in this assay (P00742 235-488 limits assumed): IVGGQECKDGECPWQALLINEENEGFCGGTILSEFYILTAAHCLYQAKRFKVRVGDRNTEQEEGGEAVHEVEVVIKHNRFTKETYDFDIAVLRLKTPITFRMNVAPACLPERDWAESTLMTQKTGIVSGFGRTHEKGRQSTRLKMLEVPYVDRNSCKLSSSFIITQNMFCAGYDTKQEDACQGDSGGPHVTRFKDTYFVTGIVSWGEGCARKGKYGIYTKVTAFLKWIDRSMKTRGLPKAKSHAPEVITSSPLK

[2] = molecular target: T1, Coagulation factor X; test: Anticoagulant potency in human plasma as measured by prothrombin time
Target sequence in this assay (P00742 whole entry, looked up): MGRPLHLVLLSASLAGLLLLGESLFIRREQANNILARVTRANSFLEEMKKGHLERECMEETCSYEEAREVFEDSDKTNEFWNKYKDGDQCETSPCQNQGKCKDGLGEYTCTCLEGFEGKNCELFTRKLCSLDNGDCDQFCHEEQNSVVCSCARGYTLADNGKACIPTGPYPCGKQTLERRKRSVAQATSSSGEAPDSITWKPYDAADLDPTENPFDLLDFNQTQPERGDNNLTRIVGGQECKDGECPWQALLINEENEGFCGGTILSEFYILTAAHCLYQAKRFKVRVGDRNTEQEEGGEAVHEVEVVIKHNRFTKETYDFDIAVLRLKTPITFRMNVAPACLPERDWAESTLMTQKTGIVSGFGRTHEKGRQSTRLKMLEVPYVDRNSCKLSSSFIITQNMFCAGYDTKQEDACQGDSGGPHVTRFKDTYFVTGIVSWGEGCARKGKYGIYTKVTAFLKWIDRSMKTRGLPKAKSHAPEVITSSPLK

[3] = Binding affinity to trypsin; set-up: species or system Homo sapiens
Summary of the method: (§1)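 Human enzymes, each assayed against a low-molecular-weight synthetic substrate. Ki was calculated from IC50 assuming competitive inhibition, as Ki = IC50/(1 + [S]/Km), where [S] is the substrate concentration in the assay and Km the substrate's Michaelis constant. Values are averages of two independent determinations.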

[4] = molecular target: Prothrombin (Homo sapiens, UniProt P00734); test: Binding affinity to thrombin; summary of the method: as §1
[5] = molecular target: Plasma kallikrein (Homo sapiens, UniProt P03952); test: Binding affinity to plasma kallikrein; summary of the method: as §1
Sequence of Plasma kallikrein (P03952 20-390 limits assumed): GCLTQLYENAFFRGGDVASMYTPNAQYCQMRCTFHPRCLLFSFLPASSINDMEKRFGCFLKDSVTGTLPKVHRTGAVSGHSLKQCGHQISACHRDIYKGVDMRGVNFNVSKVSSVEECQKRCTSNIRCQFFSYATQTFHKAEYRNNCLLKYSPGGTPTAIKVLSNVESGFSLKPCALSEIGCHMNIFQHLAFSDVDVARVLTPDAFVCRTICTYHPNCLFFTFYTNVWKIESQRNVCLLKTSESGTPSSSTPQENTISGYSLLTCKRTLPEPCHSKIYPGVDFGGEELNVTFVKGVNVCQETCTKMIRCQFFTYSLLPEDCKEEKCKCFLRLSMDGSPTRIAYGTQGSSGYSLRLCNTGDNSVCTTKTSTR
Sequence of Plasma kallikrein (P03952 391-638 limits assumed): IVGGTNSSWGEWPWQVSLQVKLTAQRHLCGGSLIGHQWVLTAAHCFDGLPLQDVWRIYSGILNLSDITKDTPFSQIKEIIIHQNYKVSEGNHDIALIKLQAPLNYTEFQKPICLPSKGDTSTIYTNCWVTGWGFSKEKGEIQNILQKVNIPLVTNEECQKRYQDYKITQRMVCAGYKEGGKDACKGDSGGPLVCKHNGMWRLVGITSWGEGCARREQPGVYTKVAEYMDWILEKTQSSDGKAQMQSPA

[6] = molecular target: Urokinase-type plasminogen activator (Homo sapiens, UniProt P00749); test: Binding affinity to urokinase; summary of the method: as §1
[7] = molecular target: Plasminogen (Homo sapiens, UniProt P00747); test: Binding affinity to plasmin; summary of the method: as §1
Sequence of Plasminogen (P00747 97-580 limits assumed): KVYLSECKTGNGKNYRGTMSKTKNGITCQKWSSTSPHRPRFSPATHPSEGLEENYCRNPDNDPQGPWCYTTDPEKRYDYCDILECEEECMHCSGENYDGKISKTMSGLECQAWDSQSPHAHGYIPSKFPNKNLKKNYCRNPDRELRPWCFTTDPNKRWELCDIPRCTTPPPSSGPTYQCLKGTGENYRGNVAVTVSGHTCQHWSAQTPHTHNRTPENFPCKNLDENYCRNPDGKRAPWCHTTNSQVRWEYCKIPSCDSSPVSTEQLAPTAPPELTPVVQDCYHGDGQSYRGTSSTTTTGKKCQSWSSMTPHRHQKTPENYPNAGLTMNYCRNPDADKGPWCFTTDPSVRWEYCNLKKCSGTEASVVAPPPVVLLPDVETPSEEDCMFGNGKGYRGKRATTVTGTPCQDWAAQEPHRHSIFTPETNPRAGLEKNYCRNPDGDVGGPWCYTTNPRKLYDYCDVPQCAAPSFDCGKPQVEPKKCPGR
Sequence of Plasminogen (P00747 581-810 limits assumed): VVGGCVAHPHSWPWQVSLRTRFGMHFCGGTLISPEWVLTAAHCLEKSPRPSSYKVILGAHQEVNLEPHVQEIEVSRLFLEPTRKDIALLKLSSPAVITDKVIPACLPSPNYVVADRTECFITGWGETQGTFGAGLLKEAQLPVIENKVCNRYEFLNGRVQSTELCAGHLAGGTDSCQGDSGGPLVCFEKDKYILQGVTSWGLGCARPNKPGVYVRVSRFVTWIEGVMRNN

[8] = molecular target: Tissue-type plasminogen activator (Homo sapiens, UniProt P00750); test: Binding affinity to tPA; summary of the method: as §1
Sequence of Tissue-type plasminogen activator (P00750 whole entry): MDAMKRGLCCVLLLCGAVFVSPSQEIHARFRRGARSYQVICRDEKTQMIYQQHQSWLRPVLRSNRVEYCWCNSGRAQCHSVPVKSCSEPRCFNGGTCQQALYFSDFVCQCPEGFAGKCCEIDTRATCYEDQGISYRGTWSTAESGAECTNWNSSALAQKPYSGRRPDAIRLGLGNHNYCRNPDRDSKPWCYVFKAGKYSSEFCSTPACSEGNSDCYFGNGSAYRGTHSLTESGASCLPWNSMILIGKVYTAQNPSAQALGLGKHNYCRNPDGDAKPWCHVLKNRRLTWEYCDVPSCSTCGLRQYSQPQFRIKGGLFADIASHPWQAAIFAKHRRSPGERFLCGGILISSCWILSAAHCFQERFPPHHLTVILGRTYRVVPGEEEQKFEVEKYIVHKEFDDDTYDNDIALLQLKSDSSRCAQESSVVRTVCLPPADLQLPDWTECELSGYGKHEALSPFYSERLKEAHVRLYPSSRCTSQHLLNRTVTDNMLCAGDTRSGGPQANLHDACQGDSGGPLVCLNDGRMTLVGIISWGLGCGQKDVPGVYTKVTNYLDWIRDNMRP

[9] = molecular target: Vitamin K-dependent protein C (Homo sapiens, UniProt P04070); test: Binding affinity to activated protein C; summary of the method: as §1
Sequence of Vitamin K-dependent protein C (P04070 43-197 limits assumed): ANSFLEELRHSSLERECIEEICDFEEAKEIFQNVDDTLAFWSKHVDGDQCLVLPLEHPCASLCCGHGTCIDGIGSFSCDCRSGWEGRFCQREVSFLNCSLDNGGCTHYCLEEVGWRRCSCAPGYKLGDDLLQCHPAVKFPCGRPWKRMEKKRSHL
Sequence of Vitamin K-dependent protein C (P04070 212-461 limits assumed): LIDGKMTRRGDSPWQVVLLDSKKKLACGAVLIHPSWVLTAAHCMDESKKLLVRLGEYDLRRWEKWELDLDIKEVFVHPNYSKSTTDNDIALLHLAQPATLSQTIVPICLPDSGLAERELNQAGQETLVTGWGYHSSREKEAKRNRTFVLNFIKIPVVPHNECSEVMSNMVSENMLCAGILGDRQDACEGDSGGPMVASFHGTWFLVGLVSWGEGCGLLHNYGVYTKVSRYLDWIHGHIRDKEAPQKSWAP

[10] = molecular target: Coagulation factor IX (Homo sapiens, UniProt P00740); test: Binding affinity to factor IXa; summary of the method: as §1
Sequence of Coagulation factor IX (P00740 47-191 limits assumed): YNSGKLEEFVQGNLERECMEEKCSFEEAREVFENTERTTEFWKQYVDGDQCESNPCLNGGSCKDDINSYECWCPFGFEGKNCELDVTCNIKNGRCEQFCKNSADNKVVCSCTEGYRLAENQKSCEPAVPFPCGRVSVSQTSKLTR
Sequence of Coagulation factor IX (P00740 227-461 limits assumed): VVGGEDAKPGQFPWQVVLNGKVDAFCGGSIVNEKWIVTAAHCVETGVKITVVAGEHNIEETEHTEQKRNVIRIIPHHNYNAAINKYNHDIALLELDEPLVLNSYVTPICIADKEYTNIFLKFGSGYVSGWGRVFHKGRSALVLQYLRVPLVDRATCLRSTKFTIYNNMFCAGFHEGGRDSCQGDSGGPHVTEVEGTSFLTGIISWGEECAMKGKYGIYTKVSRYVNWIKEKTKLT

[11] = molecular target: T2, Coagulation factor VII (Homo sapiens, UniProt P08709); test: Binding affinity to factor VIIa; summary of the method: as §1
T2 sequence (P08709 whole entry): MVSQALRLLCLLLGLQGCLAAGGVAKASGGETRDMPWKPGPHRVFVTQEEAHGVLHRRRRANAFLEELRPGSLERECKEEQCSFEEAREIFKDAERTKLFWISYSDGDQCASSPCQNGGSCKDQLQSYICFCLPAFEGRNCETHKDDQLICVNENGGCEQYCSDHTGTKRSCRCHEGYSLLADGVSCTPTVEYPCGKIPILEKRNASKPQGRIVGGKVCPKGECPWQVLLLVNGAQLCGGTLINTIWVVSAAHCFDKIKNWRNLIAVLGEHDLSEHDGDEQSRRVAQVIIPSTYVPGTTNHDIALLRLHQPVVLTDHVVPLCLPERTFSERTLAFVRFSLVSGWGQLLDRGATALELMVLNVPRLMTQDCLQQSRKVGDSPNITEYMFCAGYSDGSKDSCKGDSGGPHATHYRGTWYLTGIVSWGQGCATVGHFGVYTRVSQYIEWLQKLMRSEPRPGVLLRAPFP

[12] = molecular target: Chymotrypsinogen B (Homo sapiens, UniProt P17538); test: Binding affinity to chymotrypsin; summary of the method: as §1
Sequence of Chymotrypsinogen B (P17538 34-164 limits assumed, other chains not shown): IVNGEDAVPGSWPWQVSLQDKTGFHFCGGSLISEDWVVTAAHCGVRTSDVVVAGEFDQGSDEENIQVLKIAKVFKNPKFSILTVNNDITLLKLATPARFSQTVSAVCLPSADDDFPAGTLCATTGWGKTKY
Sequence of Chymotrypsinogen B (P17538 167-263 limits assumed, other chains not shown): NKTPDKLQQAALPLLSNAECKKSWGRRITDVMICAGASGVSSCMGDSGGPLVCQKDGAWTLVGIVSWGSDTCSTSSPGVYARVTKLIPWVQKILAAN

IC50 [1] [nM] | 2PT [2] [µM] | Compound | other results
> 34000 | – | Cc1ccc(N/C(=C\[N+](=O)[O-])N[C@H]2CCCCN(CC(=O)N3CCCC3)C2=O)cc1 | –
539 | – | O=C(CN1CCCC[C@H](N/C(=C/[N+](=O)[O-])Nc2ccc3occc3c2)C1=O)N1CCCC1 | –
17 | 13 | Cc1cc2cc(N/C(N[C@H]3CCCCN(CC(=O)N4CCCC4)C3=O)=C(/C#N)C(N)=O)ccc2o1 | –
> 34000 | – | CN(C)c1ccc(N/C(=C\[N+](=O)[O-])N[C@H]2CCCCN(CC(=O)N3CCCC3)C2=O)cc1 | –
2100 | – | CN(C)c1cccc(N/C(=C\[N+](=O)[O-])N[C@H]2CCCCN(CC(=O)N3CCCC3)C2=O)c1 | –
6700 | – | COc1cccc(N/C(=C\[N+](=O)[O-])N[C@H]2CCCCN(CC(=O)N3CCCC3)C2=O)c1 | –
10 | 10 | Cc1cc2cc(NC(=N/[C@H]3CCCCN(CC(=O)N4CCCC4)C3=O)/C(C#N)=C(\O)OCCCCO)ccc2o1 | Ki [1]: 12 nM; Ki [3]: > 5000 nM; Ki [4]: 6300 nM; Ki [5]: > 19400 nM; Ki [6]: > 14000 nM; Ki [7]: > 22000 nM; Ki [8]: 16000 nM; Ki [9]: > 21500 nM; Ki [10]: > 10000 nM; Ki [11]: > 55000 nM; Ki [12]: 9420 nM
1500 | – | O=C(CN1CCCC[C@H](N/C(=C/[N+](=O)[O-])Nc2ccc3c(c2)CCO3)C1=O)N1CCCC1 | –
10 | 31 | Cc1cc2cc(NC(/C=C(\O)c3nccs3)=N/[C@H]3CCCCN(CC(=O)N4CCCC4)C3=O)ccc2o1 | –
647 | – | Cc1cc2cc(N/C(N[C@H]3CCCCN(CC(=O)N4CCCC4)C3=O)=C(/C#N)S(=O)(=O)C(C)C)ccc2o1 | –
46 | 24 | Cc1cc2cc(N/C(N[C@H]3CCCCN(CC(=O)N4CCCC4)C3=O)=C(/C#N)S(C)(=O)=O)ccc2o1 | –
24 | 31 | CCO/C(O)=C(C#N)/C(=N\[C@H]1CCCCN(CC(=O)N2CCCC2)C1=O)Nc1ccc2oc(C)cc2c1 | –
3100 | – | COc1ccc(N/C(=C\[N+](=O)[O-])N[C@H]2CCCCN(CC(=O)N3CCCC3)C2=O)cc1 | –
57 | 21 | Cc1cc2cc(N/C(N[C@H]3CCCCN(CC(=O)N4CCCC4)C3=O)=C(/C#N)C(=O)N3CCC(C)CC3)ccc2o1 | –
16500 | – | O=C(CN1CCCC[C@H](N/C(=C/[N+](=O)[O-])Nc2ccccc2)C1=O)N1CCCC1 | –
57 | 60 | Cc1cc2cc(NC(=N/[C@H]3CCCCN(CC(=O)N4CCCC4)C3=O)/C(C#N)=C(\O)OC(C)(C)C)ccc2o1 | –
51 | – | Cc1cc2cc(N/C(=C\[N+](=O)[O-])N[C@H]3CCCCN(CC(=O)N4CCCC4)C3=O)ccc2o1 | –
13 | 62 | Cc1cc2cc(NC(=N/[C@H]3CCCCN(CC(=O)N4CCCC4)C3=O)/C(C#N)=C(\O)c3ccc(Cl)cc3)ccc2o1 | –
13 | 7 | Cc1cc2cc(N/C(N[C@H]3CCCCN(CC(=O)N4CCCC4)C3=O)=C(/C#N)C(=O)NC(N)=O)ccc2o1 | –
13 | 36 | COc1ccc(/C(O)=C(C#N)/C(=N\[C@H]2CCCCN(CC(=O)N3CCCC3)C2=O)Nc2ccc3oc(C)cc3c2)cc1 | –
3400 | – | COc1ccc(N/C(=C\[N+](=O)[O-])N[C@H]2CCCCN(CC(=O)N3CCCC3)C2=O)cc1C | –
1000 | – | O=C(CN1CCCC[C@H](N/C(=C/[N+](=O)[O-])Nc2ccc3ccccc3c2)C1=O)N1CCCC1 | –

Compound | IC50 [1] [nM] | 2PT [2] [µM] | other results
CCOP(=O)(OCC)/C(C#N)=C(\Nc1ccc2oc(C)cc2c1)N[C@H]1CCCCN(CC(=O)N2CCCC2)C1=O | 658 | > 60 | –
